Series [1] concerns the target T1, hERG (KCNH2) (Homo sapiens, UniProt Q12809). Briefly: Inhibition of hERG expressed in HEK293 cells at 10 uM by thallium flux assay relative to control. The settings on record: HEK293 cells that express hERG.
Series [2] concerns the target Voltage-gated inwardly rectifying potassium channel KCNH2 (Homo sapiens, UniProt Q12809). The series is described as follows: Inhibition of hERG transiently transfected in CHO cells at 10 uM at -100 mV holding potential by whole-cell patch clamp electrophysiology method. The class given is toxicity, cell-based. In outline:
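hERG transiently expressed in CHO cells (eGFP co-transfection marker) and recorded by whole-cell patch clamp at 20–22 °C, 24 h post-transfection. […] Pipette (mM): 140 KCl, 2 MgCl2, 10 EGTA, 10 HEPES, 5 Mg-ATP. Protocol: 1 s steps from −80 to +60 mV, then 140 ms at −100 mV. Tail current at −100 mV read as I_drug/I_CTL with 10 μM drug; ≥3 cells.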
On the technique in general: Block of hERG is tested as a sign of cardiac risk.

Series [3] can be described thus: Stability in human plasma assessed as compound remaining incubated upto 120 mins […] by LC-MS analysis. Format: ADME, cell-free. The settings on record: read-out: Stability. The method, boiled down: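 Human plasma prewarmed to 37 °C and centrifuged; compound added at 37 °C. Samples taken at 0, 30, 60, 90 and 120 min, quenched into ice-cold methanol with internal standard, and measured by LC-MS as % remaining relative to 0 min. Duplicates; procaine as control.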

The target of series [4] is T2, Potassium channel subfamily T member 1 (Homo sapiens, UniProt Q5JUK3).
T2 sequence (Q5JUK3 whole entry): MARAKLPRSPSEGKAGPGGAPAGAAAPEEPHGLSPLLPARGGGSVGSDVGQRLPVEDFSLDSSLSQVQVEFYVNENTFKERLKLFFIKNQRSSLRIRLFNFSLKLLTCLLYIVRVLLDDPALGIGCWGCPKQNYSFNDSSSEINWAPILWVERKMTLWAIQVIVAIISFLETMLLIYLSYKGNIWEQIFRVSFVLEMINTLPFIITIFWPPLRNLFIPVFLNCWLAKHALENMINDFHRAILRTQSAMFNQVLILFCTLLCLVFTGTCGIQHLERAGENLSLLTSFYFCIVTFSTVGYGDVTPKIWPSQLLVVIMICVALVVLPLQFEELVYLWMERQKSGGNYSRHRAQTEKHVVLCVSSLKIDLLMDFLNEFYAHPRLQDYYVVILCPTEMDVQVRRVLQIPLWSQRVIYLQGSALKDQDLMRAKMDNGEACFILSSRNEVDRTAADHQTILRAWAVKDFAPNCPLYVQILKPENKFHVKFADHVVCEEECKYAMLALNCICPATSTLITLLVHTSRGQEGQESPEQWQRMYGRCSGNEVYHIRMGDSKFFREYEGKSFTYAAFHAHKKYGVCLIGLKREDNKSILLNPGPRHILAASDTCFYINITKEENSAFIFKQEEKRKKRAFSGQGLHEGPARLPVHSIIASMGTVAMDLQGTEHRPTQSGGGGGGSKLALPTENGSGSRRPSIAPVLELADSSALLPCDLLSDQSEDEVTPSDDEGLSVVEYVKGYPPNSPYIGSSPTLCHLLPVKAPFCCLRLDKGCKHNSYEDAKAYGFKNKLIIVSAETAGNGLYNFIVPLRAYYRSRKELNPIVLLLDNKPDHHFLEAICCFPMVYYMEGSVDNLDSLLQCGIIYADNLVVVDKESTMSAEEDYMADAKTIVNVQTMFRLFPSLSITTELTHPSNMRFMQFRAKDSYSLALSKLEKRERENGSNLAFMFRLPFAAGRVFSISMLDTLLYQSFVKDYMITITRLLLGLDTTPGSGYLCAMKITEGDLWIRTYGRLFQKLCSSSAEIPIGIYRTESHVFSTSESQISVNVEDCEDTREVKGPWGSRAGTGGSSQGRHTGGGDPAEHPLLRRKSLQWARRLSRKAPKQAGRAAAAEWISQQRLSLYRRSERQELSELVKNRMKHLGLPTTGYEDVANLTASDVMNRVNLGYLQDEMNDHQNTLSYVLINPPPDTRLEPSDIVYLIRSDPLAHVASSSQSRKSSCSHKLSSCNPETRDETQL
The series is described as follows: Inhibition of human KCNT1 (98 to 354 residues) expressed in CHO cells assessed as reduction in thallium fluorescent signal incubated for 15 mins followed by LOX addition measured after 15 mins by FluxOR green dye based fluorescence analysis. The class given is cell-based.

Series [5] deals with T1, hERG (KCNH2). Briefly: Inhibition of hERG transiently transfected in CHO cells at 10 uM at -100 mV holding potential by whole-cell patch clamp electrophysiology method relative to control. The class given is toxicity, cell-based. The settings on record: CHO cells transiently transfected with hERG.
Series [6] in a line: Intrinsic clearance in human liver microsomes incubated upto 60 mins in presence of NADPH and UDPGA by LC-MS analysis. The class given is ADME, Microsome. To be noted: read-out: CLH. (Microsomes from liver hold many membrane-bound enzymes, among them those of drug oxidation.)
Series [7] addresses T3, Potassium channel subfamily T member 2 (Homo sapiens, UniProt Q6UVM3).
T3 sequence (Q6UVM3 whole entry): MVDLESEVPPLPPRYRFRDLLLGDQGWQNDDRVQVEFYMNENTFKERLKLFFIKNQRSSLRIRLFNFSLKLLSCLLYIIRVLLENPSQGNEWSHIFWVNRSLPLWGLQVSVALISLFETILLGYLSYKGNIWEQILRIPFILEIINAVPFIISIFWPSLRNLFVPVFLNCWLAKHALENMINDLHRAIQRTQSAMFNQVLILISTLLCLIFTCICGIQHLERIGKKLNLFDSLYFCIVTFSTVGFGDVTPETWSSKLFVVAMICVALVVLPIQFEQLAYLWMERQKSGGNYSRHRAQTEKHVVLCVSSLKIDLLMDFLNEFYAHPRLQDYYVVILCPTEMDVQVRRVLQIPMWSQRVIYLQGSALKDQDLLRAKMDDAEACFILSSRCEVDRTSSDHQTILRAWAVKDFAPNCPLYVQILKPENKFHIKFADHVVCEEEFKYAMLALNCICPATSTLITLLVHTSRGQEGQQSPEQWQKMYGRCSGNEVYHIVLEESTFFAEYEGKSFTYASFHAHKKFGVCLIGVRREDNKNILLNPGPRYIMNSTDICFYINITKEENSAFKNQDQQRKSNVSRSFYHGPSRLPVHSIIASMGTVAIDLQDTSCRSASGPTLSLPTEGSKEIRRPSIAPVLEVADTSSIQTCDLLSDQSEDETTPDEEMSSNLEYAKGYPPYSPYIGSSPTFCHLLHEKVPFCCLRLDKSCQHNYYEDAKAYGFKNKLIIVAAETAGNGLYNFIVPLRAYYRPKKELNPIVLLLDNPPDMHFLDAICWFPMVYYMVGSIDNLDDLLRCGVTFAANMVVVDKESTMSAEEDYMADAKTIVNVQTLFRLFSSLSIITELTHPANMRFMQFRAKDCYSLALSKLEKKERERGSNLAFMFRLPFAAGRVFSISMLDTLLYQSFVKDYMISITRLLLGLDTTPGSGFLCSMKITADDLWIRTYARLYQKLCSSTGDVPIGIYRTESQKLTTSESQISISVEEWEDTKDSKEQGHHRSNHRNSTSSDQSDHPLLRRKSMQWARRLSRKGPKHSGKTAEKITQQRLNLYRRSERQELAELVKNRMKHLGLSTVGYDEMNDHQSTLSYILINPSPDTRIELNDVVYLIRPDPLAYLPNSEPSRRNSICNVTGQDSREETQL
Briefly: Inhibition of human KCNT2 expressed in HEK cells at +60 mV holding potential by whole-cell patch clamp electrophysiology method. The class given is cell-based. The method, boiled down: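 Human KCNT2 transiently expressed in HEK cells and recorded by whole-cell patch clamp at 20–22 °C, 24 h after transfection. Pipette (mM): 130 KCl, 10 NaCl, 10 HEPES, 5 EGTA, pH 7.3–7.4, with ATP omitted. Each cell received one perfused concentration; DMSO ≤0.3%. Current at the end of the depolarizing pulse was normalized and fitted to a binding isotherm with Hill coefficient; ≥6 determinations per point, mean ± SEM.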

The nature of series [8]: Plasma protein binding in human at 10 uM incubated for 4 hrs by rapid equilibrium dialysis based LC-MS/MS analysis. To be noted: read-out: PPB. The class given is ADME, cell-free.
The target in series [9] is T1, hERG (KCNH2). The series is described as follows: Inhibition of hERG expressed in HEK293 cells at 10 uM by whole-cell patch clamp electrophysiology method relative to control. Format: toxicity, cell-based. To be noted: HEK293 cells that express hERG.

T1 sequence (Q12809 whole entry): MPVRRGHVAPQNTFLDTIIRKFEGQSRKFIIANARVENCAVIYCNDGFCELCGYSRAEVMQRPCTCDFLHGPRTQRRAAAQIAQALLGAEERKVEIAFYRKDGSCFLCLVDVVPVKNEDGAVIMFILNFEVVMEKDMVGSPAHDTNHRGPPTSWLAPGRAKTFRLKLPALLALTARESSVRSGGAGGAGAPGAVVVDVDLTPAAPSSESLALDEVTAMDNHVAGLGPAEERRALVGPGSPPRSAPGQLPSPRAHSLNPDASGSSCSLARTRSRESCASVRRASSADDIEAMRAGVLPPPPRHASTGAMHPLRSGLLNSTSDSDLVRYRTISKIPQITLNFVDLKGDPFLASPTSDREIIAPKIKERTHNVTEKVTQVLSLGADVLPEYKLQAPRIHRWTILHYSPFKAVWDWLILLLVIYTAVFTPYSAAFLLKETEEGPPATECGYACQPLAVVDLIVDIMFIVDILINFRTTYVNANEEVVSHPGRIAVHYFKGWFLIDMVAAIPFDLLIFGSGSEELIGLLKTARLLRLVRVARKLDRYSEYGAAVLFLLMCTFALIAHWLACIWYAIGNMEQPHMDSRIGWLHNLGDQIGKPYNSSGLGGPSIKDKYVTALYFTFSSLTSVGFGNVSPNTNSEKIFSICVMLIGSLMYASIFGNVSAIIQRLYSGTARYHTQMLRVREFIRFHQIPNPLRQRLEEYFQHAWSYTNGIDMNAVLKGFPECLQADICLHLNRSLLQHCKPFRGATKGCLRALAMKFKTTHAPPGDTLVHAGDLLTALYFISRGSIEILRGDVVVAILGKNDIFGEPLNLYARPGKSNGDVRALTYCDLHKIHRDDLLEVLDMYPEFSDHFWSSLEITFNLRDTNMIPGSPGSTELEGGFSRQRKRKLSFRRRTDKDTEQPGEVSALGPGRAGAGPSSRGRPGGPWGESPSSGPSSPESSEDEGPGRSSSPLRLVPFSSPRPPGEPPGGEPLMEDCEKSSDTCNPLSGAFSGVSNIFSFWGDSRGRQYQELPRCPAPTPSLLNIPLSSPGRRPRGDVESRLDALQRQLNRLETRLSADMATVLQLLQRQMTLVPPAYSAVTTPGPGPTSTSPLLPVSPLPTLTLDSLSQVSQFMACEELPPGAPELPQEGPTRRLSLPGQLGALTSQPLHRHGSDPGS
Voltage-gated inwardly rectifying potassium channel KCNH2, sequence (Q12809 whole entry): as above

One may read the inhibition as the relative decrease from the control value, in per cent. On hERG (KCNH2) [1], `COc1ccc(Cl)cc1NC(=O)CN1CCN(S(=O)(=O)N2CCC(C)CC2)CC1` displayed an inhibition at 10 µM of 40%.

`CCOC(=O)[C@@H]1CS[C@@]2(C(=O)Nc3ccc(Br)cc32)N1C(=O)c1ccc(Cl)cc1`: the “inhibition (INH)” value in series [2] was “Not Active”. Also, the remaining at 2 h in series [3] stood at 0%.

As usually defined, the IC50 is the midpoint of a concentration-inhibition curve. Regarding `Oc1ccc2ccccc2c1CNCCc1c[nH]c2ccccc12`, the IC50 in series [4] is 8.7 µM. This compound had an inhibition at 10 µM against hERG (KCNH2) [5] of 30%.

Take `CC(C)(C)CNC(=O)Nc1ccc2c(c1)CCN2Cc1ccc(F)cc1`: in series [4], the IC50 came to 5.5 µM. This compound also displayed an inhibition at 10 µM at hERG (KCNH2) [5] of 30%.

For the compound `O=S(=O)(Nc1ccc2c(c1)CCN2Cc1ccc(C(F)(F)F)cc1C(F)(F)F)C1CCCCC1`, in [6], the CLint scaled is less than 1 mL/min/kg. Further, half-maximal inhibition in [7] (IC50) was put at 1270 nM. The “inhibition (INH)” value in series [2] is “Not Active”. In series [8], the fraction unbound at 4 h, 10 µM worked out at 0.01. Besides, the remaining at 2 h in [3] was less than 80%.

For the compound `O=C(Nc1cccc(C(F)(F)F)c1)c1ccc2nc(N3C(=O)c4ccccc4C3=O)sc2c1`, on hERG (KCNH2) [9], at 10 µM the inhibition was 15%.

On hERG (KCNH2) [9], `Cc1cc(O)ccc1N/C=C/C(=O)c1ccccc1` returned an inhibition at 10 µM of 15%.

For `O=C(NCc1ccccc1)[C@H](Cc1c[nH]c2ccccc12)NCc1ccc(Oc2ccccc2)cc1`, the CLint scaled in series [6] was less than 80 mL/min/kg. For the same compound, the “inhibition (INH)” value in series [2] is “Not Active”. For the same compound, the fraction unbound at 4 h, 10 µM in [8] was 0.01. Moreover, the remaining at 2 h in series [3] is less than 80%.

The values are drawn from ChEMBL document CHEMBL5512679, “In Silico Assisted Identification, Synthesis, and In Vitro Pharmacological Characterization of Potent and Selective Blockers of the Epilepsy-Associated KCNT1 Channel” (J Med Chem, 2024).
